pIC50: −log10 of the molar value. In brackets after ≈: the same amount, converted by molar mass. One block for each compound: values may come before it. Activity calls are given as the source filed them. No cut-off for these calls is given here.
Experiments:
[1] = test system: MV4-11; test: Cytotoxicity against human MV4-11 cells incubated for 72 hrs by MTT assay; format: functional, cell-based; settings: MV4-11, 72 h
Outline: (§1)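 Leukemia cells were grown with 10% FBS at 37 °C in 5% CO₂; MV4-11 was kept in IMDM. Cells were seeded at 1–4 × 10⁴ per well, and an equal volume of medium containing increasing inhibitor concentrations was added. MTT was added for 2–4 h, formazan was dissolved in DMSO, and OD was read at 570 nm to derive IC50.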

[2] = test system: MV4-11; test: Effect on FLT3 protein expression in human MV4-11 cells at 1 to 100 nM incubated for 2 hrs by Western blotting method; format: cell-based; settings: mv4-11, 2 h, 0.1 µM
Outline: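 MV4-11 cells were treated with increasing concentrations for 2 h at 37 °C, washed in ice-cold PBS and lysed in RIPA buffer with 1% protease cocktail. Lysates were cleared at 13,000 rpm for 15 min at 4 °C, run on 5–10% polyacrylamide gels and transferred to PVDF. Blots were probed with anti-FLT3, anti-p-FLT3 and anti-β-actin, then an HRP secondary antibody.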

[3] = test system: THP-1; test: Growth inhibition of human THP1 cells incubated for 72 hrs by MTT assay; format: functional, cell-based; settings: THP-1, 72 h; outline: as §1
[4] = Solubility in PBS solution; format: physicochemical
[5] = test system: MV4-11; test: Induction of apoptosis in human MV4-11 cells assessed as late apoptotic cells level at 1 nM incubated for 48 hrs by Annexin V-FITC labeling based flow cytometry (reference value: 6.61%); format: functional
[6] = Cmax in Sprague-Dawley rat at 30 mg/kg, po after 15 mins to 24 hrs by HPLC method; format: ADME, organism-based; parameters: dose 30 mg/kg, route oral; settings: in vivo
Outline: (§2)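 Sprague–Dawley rats (n = 3) fasted overnight, then given a single 30 mg/kg oral gavage dose in 25% PEG400, 5% DMSO and 70% distilled water. Heparinized blood was drawn at 15 min, 30 min, 1, 2, 4, 6, 12 and 24 h, and plasma was separated by centrifugation. Plasma levels were measured by liquid–liquid extraction and HPLC.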

[7] = Solubility in water; format: physicochemical
[8] = AUC (0 to 24 hrs) in Sprague-Dawley rat at 30 mg/kg, po after 15 mins to 24 hrs by HPLC method; format: ADME, organism-based; parameters: dose 30 mg/kg, time < 24 hr, route oral; settings: in vivo; outline: as §2
[9] = test system: MV4-11; test: Growth inhibition of FLT3-ITD bearing human MV4-11 cells incubated for 72 hrs by MTT assay; format: functional, cell-based; settings: MV4-11, 72 h; outline: as §1
[10] = test system: MV4-11; test: Induction of apoptosis in human MV4-11 cells assessed as necrotic cells level at 100 nM incubated for 48 hrs by Annexin V-FITC labeling based flow cytometry (reference value: 3.76%); format: functional
[11] = test system: A549; test: Growth inhibition of human A549 cells incubated for 72 hrs by MTT assay; format: functional, cell-based; settings: A549, 72 h
Outline: (§3)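 Non-leukemia lines were grown in RPMI 1640 or DMEM with 10% FBS at 37 °C in 5% CO₂. Cells were seeded at 2–5 × 10³ per well and incubated 24 h, then treated with diluted inhibitors for 72 h. MTT was added for 2–4 h, formazan was dissolved in DMSO, and OD was read at 570 nm to derive IC50.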

[12] = Growth inhibition of human PANC1 cells incubated for 72 hrs by MTT assay; format: functional, cell-based; settings: PANC-1, 72 h; outline: as §3
[13] = test system: MV4-11; test: Induction of apoptosis in human MV4-11 cells assessed as late apoptotic cells level at 100 nM incubated for 48 hrs by Annexin V-FITC labeling based flow cytometry (reference value: 6.61%); format: functional
[14] = test system: Mus musculus; test: Toxicity in FLT3-ITD bearing human MV4-11 cells xenografted NOD-SCID mouse assessed as induction of body weight loss at 10 to 60 mg/kg/day, po; format: organism-based; settings: in vivo
Outline: (§4)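 MV4-11 cells in exponential growth were washed three times in serum-free medium, resuspended at 1 × 10⁸ cells/mL and injected subcutaneously into NOD-SCID mice aged 5–6 weeks. At 100–200 mm³, tumors were randomized into 4 groups of 6. Dosing was 10, 30 or 60 mg/kg/d, or vehicle (25% PEG400 plus 5% DMSO in water), by oral gavage once daily. Tumor volume was measured every 3 days, and body weight and toxicity signs were monitored.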

[15] = test system: K562; test: Growth inhibition of human K562 cells incubated for 72 hrs by MTT assay; format: functional, cell-based; settings: K562, 72 h; outline: as §1
[16] = Growth inhibition of human A875 cells incubated for 72 hrs by MTT assay; format: functional, cell-based; settings: A875, 72 h; outline: as §3
[17] = test system: MV4-11; test: Induction of apoptosis in human MV4-11 cells assessed as viable cells at 1 nM incubated for 48 hrs by Annexin V-FITC labeling based flow cytometry (reference value: 86.1%); format: functional; settings: MV4-11, 48 h, read-out: Activity
[18] = test system: Jurkat; test: Growth inhibition of human Jurkat cells incubated for 72 hrs by MTT assay; format: functional, cell-based; outline: as §1
[19] = test system: MV4-11; test: Antitumor activity against FLT3-ITD bearing human MV4-11 cells xenografted in NOD-SCID mouse assessed as tumor growth inhibition at 10 mg/kg/day, po; format: functional; settings: MV4-11, po, read-out: TGI; outline: as §4
[20] = Clearance in Sprague-Dawley rat at 30 mg/kg, po after 15 mins to 24 hrs by HPLC method; format: ADME, organism-based; settings: in vivo; outline: as §2
[21] = test system: MV4-11; test: Induction of apoptosis in human MV4-11 cells assessed as early apoptotic cells level at 100 nM incubated for 48 hrs by Annexin V-FITC labeling based flow cytometry (reference value: 3.54%); format: functional
[22] = test system: MCF7; test: Growth inhibition of human MCF7 cells incubated for 72 hrs by MTT assay; format: functional, cell-based; settings: MCF7, 72 h; outline: as §3
[23] = test system: MV4-11; test: Antitumor activity against FLT3-ITD bearing human MV4-11 cells xenografted in NOD-SCID mouse assessed as induction of complete tumor regression at 60 mg/kg/day, po; format: functional, organism-based; outline: as §4
[24] = test system: MV4-11; test: Induction of apoptosis in human MV4-11 cells assessed as necrotic cells level at 10 nM incubated for 48 hrs by Annexin V-FITC labeling based flow cytometry (reference value: 3.76%); format: functional
[25] = test system: MV4-11; test: Induction of apoptosis in FLT3-ITD bearing human MV4-11 cells xenografted in NOD-SCID mouse at 60 mg/kg/day, po qd for 7 days by TUNEL assay
[26] = Solubility in EtOH solution; format: physicochemical
[27] = test system: MV4-11; test: Induction of apoptosis in human MV4-11 cells assessed as necrotic cells level at 1 nM incubated for 48 hrs by Annexin V-FITC labeling based flow cytometry (reference value: 3.76%); format: functional
[28] = test system: U-251; test: Growth inhibition of human U251 cells incubated for 72 hrs by MTT assay; format: functional, cell-based; settings: U-251, 72 h; outline: as §3
[29] = test system: Mus musculus; test: Toxicity in FLT3-ITD bearing human MV4-11 cells xenografted NOD-SCID mouse assessed as induction of toxicity signs at 10 to 60 mg/kg/day, po; format: organism-based; settings: in vivo; outline: as §4
[30] = test system: MV4-11; test: Induction of apoptosis in human MV4-11 cells incubated for 48 hrs by Annexin V-FITC labeling based flow cytometry; format: functional, cell-based
[31] = test system: U-937; test: Growth inhibition of human U937 cells incubated for 72 hrs by MTT assay; format: functional, cell-based; settings: U-937, 72 h; outline: as §1
[32] = test system: MV4-11; test: Antitumor activity against FLT3-ITD bearing human MV4-11 cells xenografted in NOD-SCID mouse assessed as tumor growth inhibition at 30 mg/kg/day, po; format: functional; settings: MV4-11, po, read-out: TGI; outline: as §4
[33] = Solubility in MeOH solution; format: physicochemical
[34] = test system: MV4-11; test: Inhibition of cell proliferation of FLT3-ITD bearing human MV4-11 cells xenografted in NOD-SCID mouse assessed as reduction in Ki67-positive cells in tumor tissues at 60 mg/kg/day, po qd for 7 days by immunohistochemistry; format: functional, organism-based
Outline: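 NOD-SCID mice bearing subcutaneous MV4-11 xenografts were dosed at 60 mg/kg/d by oral gavage, once daily. Tumors were harvested 7 days later. Proliferation was scored by Ki67 immunostaining and apoptosis by TUNEL staining.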

[35] = test system: MV4-11; test: Antitumor activity against FLT3-ITD bearing human MV4-11 cells xenografted in orally dosed NOD-SCID mouse assessed as tumor growth inhibition; format: functional, organism-based; outline: as §4
[36] = test system: HepG2; test: Growth inhibition of human HepG2 cells incubated for 72 hrs by MTT assay; format: functional, cell-based; settings: HepG2, 72 h; outline: as §3
[37] = test system: MV4-11; test: Induction of apoptosis in human MV4-11 cells assessed as early apoptotic cells level at 1 nM incubated for 48 hrs by Annexin V-FITC labeling based flow cytometry (reference value: 3.54%); format: functional
[38] = test system: MV4-11; test: Induction of apoptosis in human MV4-11 cells assessed as early apoptotic cells level at 10 nM incubated for 48 hrs by Annexin V-FITC labeling based flow cytometry (reference value: 3.54%); format: functional
[39] = test system: MV4-11; test: Induction of apoptosis in human MV4-11 cells assessed as late apoptotic cells level at 10 nM incubated for 48 hrs by Annexin V-FITC labeling based flow cytometry (reference value: 6.61%); format: functional
[40] = test system: MV4-11; test: Induction of apoptosis in human MV4-11 cells assessed as viable cells at 100 nM incubated for 48 hrs by Annexin V-FITC labeling based flow cytometry (reference value: 86.1%); format: functional; settings: MV4-11, 48 h, read-out: Activity
[41] = Apparent half life in Sprague-Dawley rat at 30 mg/kg, po after 15 mins to 24 hrs by HPLC method; format: ADME, organism-based; settings: in vivo, read-out: t1/2(app) (converted); outline: as §2
[42] = test system: MV4-11; test: Induction of apoptosis in human MV4-11 cells assessed as viable cells at 10 nM incubated for 48 hrs by Annexin V-FITC labeling based flow cytometry (reference value: 86.1%); format: functional; settings: MV4-11, 48 h, read-out: Activity
[43] = test system: HCT-116; test: Growth inhibition of human HCT116 cells incubated for 72 hrs by MTT assay; format: functional, cell-based; settings: HCT-116, 72 h; outline: as §3
[44] = test system: Rattus norvegicus; test: Volume of distribution at steady state in Sprague-Dawley rat at 30 mg/kg, po after 15 mins to 24 hrs by HPLC method; format: ADME, organism-based; settings: in vivo; outline: as §2
[45] = Solubility in SPSS; format: physicochemical

Compound: Cc1ccc2nc(-c3ccc(NC(=O)Nc4cc(C(C)(C)C)on4)cc3)cn2c1
pIC50 [1]: 8.39

Compound: CC(C)(C)c1cc(NC(=O)Nc2ccc(-c3cc4ccccc4s3)cc2)no1
pIC50 [1]: < 6.05

Compound: CC(C)(C)c1cc(NC(=O)Nc2ccc(-c3cn4ccncc4n3)cc2)no1
pIC50 [1]: 7.35

pIC50 [3]: 5.47
solubility [4]: 36.6 µg/mL (≈ 90.3 µM)
Cmax [6]: 3290 ng/mL
solubility [7]: 304 µg/mL (≈ 749 µM)
AUC(0-t) at 24 h [8]: 14300 ng·h/mL
pIC50 [9]: 8.52
pIC50 [11]: 5.25
pIC50 [15]: < 4.70
pIC50 [18]: < 4.70
CL/F [20]: 33.5 mL/min/kg
pIC50 [22]: < 4.70
solubility [26]: 3150 µg/mL (≈ 7770 µM)
pIC50 [28]: < 4.70
pIC50 [31]: < 4.70
solubility [33]: 7460 µg/mL (≈ 18400 µM)
pIC50 [36]: < 4.70
half-life [41]: 4.86 h
pIC50 [43]: < 4.70
Vdss [44]: 14.12 L/kg
solubility [45]: 1.47 µg/mL (≈ 3.63 µM)
Compound: COc1ccn2cc(-c3ccc(NC(=O)Nc4cc(C(C)(C)C)on4)cc3)nc2c1
pIC50 [1]: 8.55
Activity [2]: Non-toxic
Activity [5]: 12.1%
Activity [10]: 15.3%
pIC50 [12]: < 4.70
Activity [13]: 23%
Activity [14]: Non-toxic
pIC50 [16]: < 4.70
viability at 0.001 µM [17]: 78.7%
inhibition in vivo at 10 mg/kg/day [19]: 51%
Activity [21]: 6.88%
Activity [23]: Active
Activity [24]: 10.8%
Activity [25]: Active
Activity [27]: 5.34%
Activity [29]: Non-toxic
Activity [30]: Dose-dependent effect
inhibition in vivo at 30 mg/kg/day [32]: 87%
inhibition [34]: Active
TGI [35]: Dose-dependent effect
Activity [37]: 3.86%
Activity [38]: 7.42%
Activity [39]: 18.6%
viability at 0.1 µM [40]: 54.8%
viability at 0.01 µM [42]: 63.2%

Compound: Cc1cccn2cc(-c3ccc(NC(=O)Nc4cc(C(C)(C)C)on4)cc3)nc12
pIC50 [1]: 6.60

Compound: CC(C)(C)c1cc(NC(=O)Nc2ccc(-c3cn4cccc(C(F)(F)F)c4n3)cc2)no1
pIC50 [1]: < 6.05

Compound: CC(C)(C)c1cc(NC(=O)Nc2ccc(-c3nc4ccccc4o3)cc2)no1
pIC50 [1]: 7.08

Reference: ChEMBL document CHEMBL3593173, “Discovery of novel N-(5-(tert-butyl)isoxazol-3-yl)-N'-phenylurea analogs as potent FLT3 inhibitors and evaluation of their activity against acute myeloid leukemia in vitro and in vivo” (Bioorg Med Chem, 2015)
